Calls of active or inactive are those of the source. The calls are words filed in the database; no cut-off is given here.
Assays:
Mus musculus [1] = assay: Antidiabetic activity in C57BLKS/J-db/db mouse assessed as reduction of fasting blood glucose level at 250 mg/kg/day, po for 5 weeks; assay type: functional, organism-based
Mus musculus [2] = assay: Antiobese activity in high fat diet-fed C57BL/6J mouse assessed as decrease in plasma triglyceride level at 250 mg/kg/day, po for 6 weeks; assay type: functional; set-up: scale not given: the % may be the effect or the level left
Procedure, shortened: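 DIO male C57BL/6J mice received daily oral dosing in cellulose/lactose vehicle for 6 weeks and were killed after the final dose. Plasma and liver triglycerides were measured by triglyceride assay kit, and fat depots were weighed.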

Mus musculus [3] = assay: Antidiabetic activity in high fat diet-fed C57BL/6J mouse assessed as decrease in plasma insulin level at 250 mg/kg/day, po for 4 weeks; assay type: functional; set-up: scale not given: the % may be the effect or the level left
Procedure, shortened: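 DIO male C57BL/6J mice (60 kcal% fat diet for 8 weeks) were gavaged daily in 0.5% microcrystalline cellulose/1.6% lactose vehicle. Plasma insulin was determined by ELISA after 4 weeks of treatment. Mean ± SE, n = 5–8.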

Mus musculus [4] = assay: Antiobese activity in C57BLKS/J-db/db mouse assessed as decrease in plasma triglyceride level at 250 mg/kg/day, po […]; assay type: functional; set-up: scale not given: the % may be the effect or the level left
Procedure, shortened: (§1)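 db/db mice were gavaged once daily in 0.5% microcrystalline cellulose/1.6% lactose vehicle for 6 weeks and killed after the final dose. Plasma triglycerides were measured with a colorimetric triglyceride assay kit.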

Mus musculus [5] = assay: Antidiabetic activity in high fat diet-fed C57BL/6J mouse assessed as decrease in blood glucose level at 250 mg/kg/day, po for 4 weeks measured after 60 mins by intraperitoneal glucose tolerance test; assay type: functional, organism-based
Procedure, shortened: (§2)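 High-fat-diet (60 kcal%, 8 weeks) male C57BL/6J mice were randomized by body weight and fed glucose, then dosed orally once daily in cellulose/lactose vehicle. ipGTT was done at 4 weeks: D-glucose 2 g/kg ip, glucometer readings at 0, 15, 30, 60, 90 and 120 min. n = 5–8.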

Mus musculus [6] = assay: Antidiabetic activity in high fat diet-fed C57BL/6J mouse assessed as decrease in blood glucose level at 250 mg/kg/day, po for 4 weeks measured after 120 mins by intraperitoneal glucose tolerance test; assay type: functional, organism-based; procedure, shortened: as §2
Mus musculus [7] = assay: Antidiabetic activity in C57BLKS/J-db/db mouse assessed as decrease in area under curve at 50 mg/kg/day, po for 4 weeks by insulin tolerance test; assay type: functional; set-up: scale not given: the % may be the effect or the level left
[8] = Stability in acidic buffer at pH 2 after 6 hrs by HPLC; assay type: physicochemical; conditions: acidic buffer, pH 2
Procedure, shortened: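 A 0.5 mg/mL solution in acetonitrile was adjusted to pH 2 with H3PO4 and analyzed over 6 h by HPLC. Conditions: C18 column at 25 °C, 58% acetonitrile in 0.05 mol/L KH2PO4/0.005 mol/L SDS, 1 mL/min, detection at 320 nm.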

Mus musculus [9] = assay: Toxicity in C57BLKS/J-db/db mouse assessed as increase in subcutaneous fat at 50 mg/kg/day, po for 6 weeks; assay type: organism-based; set-up: route oral; conditions: in vivo, 1008 h
Procedure, shortened: (§3)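 db/db mice (half male, half female) were dosed by oral gavage daily for 6 weeks in 0.5% microcrystalline cellulose/1.6% lactose vehicle. Body weight and food intake were recorded daily. Mice were killed after the final dose, and liver and fat depots were weighed and expressed relative to body weight.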

Mus musculus [10] = assay: Antidiabetic activity in C57BLKS/J-db/db mouse assessed as decrease in fed blood glucose level at 50 mg/kg/day, po for 3 weeks; assay type: functional; set-up: scale not given: the % may be the effect or the level left
Mus musculus [11] = assay: Antidiabetic activity in C57BLKS/J-db/db mouse assessed as alleviation of glucose tolerance at 50 mg/kg/day, po for 3 weeks by intraperitoneal glucose tolerance test; assay type: functional, organism-based
Procedure, shortened: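 Male and female C57BLKS/J-db/db mice, randomized at 6 weeks of age by body weight and fed glucose, were gavaged once daily in vehicle (0.5% microcrystalline cellulose, 1.6% lactose). For ipGTT, D-glucose was given at 2 g/kg ip, and blood glucose was read by glucometer at 0, 15, 30, 60, 90 and 120 min.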

Mus musculus [12] = assay: Antidiabetic activity in C57BLKS/J-db/db mouse assessed as decrease in fed blood glucose level at 50 mg/kg/day, po for 4 weeks; assay type: functional; set-up: scale not given: the % may be the effect or the level left
Mus musculus [13] = assay: Antiobese activity in C57BLKS/J-db/db mouse assessed as decrease in plasma triglyceride level at 50 mg/kg/day, po […]; assay type: functional; procedure, shortened: as §1
[14] = Oral bioavailability in 12 hrs fasting Sprague-Dawley rat at 20 mg/kg; assay type: ADME, organism-based; conditions: in vivo
Mus musculus [15] = assay: Toxicity in C57BLKS/J-db/db mouse assessed as change in food intake at 50 mg/kg/day, po for 6 weeks; assay type: organism-based; set-up: route oral; conditions: in vivo, 1008 h; procedure, shortened: as §3
Mus musculus [16] = assay: Antidiabetic activity in C57BLKS/J-db/db mouse assessed as reduction of fasting blood glucose level at 50 mg/kg/day, po for 3 weeks; assay type: functional; set-up: scale not given: the % may be the effect or the level left
[17] = Aqueous solubility of compound in distilled water; assay type: physicochemical
Procedure, shortened: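 Excess solid was suspended in distilled water and stirred 24 h at 25 ± 0.5 °C. The suspension was filtered, and dissolved concentration was measured by HPLC.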

Mus musculus [18] = assay: Toxicity in C57BLKS/J-db/db mouse assessed as change in body weight at 50 mg/kg/day, po for 6 weeks; assay type: organism-based; set-up: route oral; conditions: in vivo, 1008 h; procedure, shortened: as §3
Mus musculus [19] = assay: Toxicity in C57BLKS/J-db/db mouse assessed as reduction in liver weight at 50 mg/kg/day, po for 6 weeks; assay type: organism-based; set-up: route oral; scale not given: the % may be the effect or the level left; conditions: in vivo, 1008 h; procedure, shortened: as §3

decrease in content after 6 h at 6 h [8] [%]	bioavailability [14] [%]	solubility [17] [µg/mL]	SMILES	Activity (Mus musculus [1])	Activity (Mus musculus [2]) [%]	Activity (Mus musculus [3]) [%]	Activity (Mus musculus [4]) [%]	Activity (Mus musculus [5])	Activity (Mus musculus [6])	Activity (Mus musculus [7]) [%]	Activity (Mus musculus [9]) [%]	Activity (Mus musculus [10]) [%]	Activity (Mus musculus [11])	Activity (Mus musculus [12]) [%]	Activity (Mus musculus [13])	Activity (Mus musculus [15])	Activity (Mus musculus [16]) [%]	Activity (Mus musculus [18])	Activity (Mus musculus [19]) [%]
			CN(C)C(=N)NC(=N)N [METFORMIN]	Active	33	43	23	Active	Active	14									
17	2.65	< 1000	COc1ccc2c(c1OC)CN1CCc3cc4c(cc3C1=C2)OCO4 [DIHYDROBERBERINE]							12	14	25	inactive	18	inactive	Non-toxic	17	Non-toxic	11

Reference: ChEMBL document CHEMBL1821702, “8,8-Dimethyldihydroberberine with improved bioavailability and oral efficacy on obese and diabetic mouse models” (Bioorg Med Chem, 2010)
